In ChEMBL document CHEMBL1125107, “Cephalosporin 3'-quinolone esters with a dual mode of action” (J Med Chem, 1990):
In brackets after ≈: the same amount, converted by molar mass.

Columns and labels:
Format in all cases: functional
[1] = tested on: Streptococcus pneumoniae; test: Minimum inhibitory concentration against Streptococcus pneumoniae 6301
Procedure, shortened: (§1)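 Broth MIC determination: serial 2-fold dilutions in Mueller-Hinton broth by standard methodology; the lowest concentration inhibiting growth is reported as the MIC, in nmol/mL.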

[2] = tested on: Staphylococcus aureus; test: Minimum inhibitory concentration against Staphylococcus aureus 95 (Methicillin-resistant, high-level beta-lactamase producer)
Procedure, shortened: (§2)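 Serial 2-fold broth dilution in Mueller-Hinton broth, run by standard methodology; read-out is the minimum inhibitory concentration (MIC).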

[3] = tested on: Pseudomonas aeruginosa; test: Evaluated for the minimum inhibitory concentration against Pseudomonas aeruginosa 18S/H (Class Id beta-lactamase overproducer)
Procedure, shortened: (§3)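 MIC by serial 2-fold dilution in Mueller-Hinton broth; results given as minimum inhibitory concentrations (nmol/mL).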

[4] = tested on: Streptococcus pyogenes; test: Minimum inhibitory concentration against Streptococcus pyogenes 4; procedure, shortened: as §1
[5] = tested on: Pseudomonas aeruginosa; test: Minimum inhibitory concentration against Pseudomonas aeruginosa ATCC 27853; procedure, shortened: as §1
[6] = tested on: Proteus vulgaris; test: Evaluated for the minimum inhibitory concentration against Proteus vulgaris 1028 BC (Class Ic beta-lactamase overproducer; procedure, shortened: as §3
[7] = tested on: Escherichia coli; test: Evaluated for the minimum inhibitory concentration against Escherichia coli TEM-1; procedure, shortened: as §2
[8] = tested on: Enterobacter cloacae; test: Evaluated for the minimum inhibitory concentration against Enterobacter cloacae P99; procedure, shortened: as §2
[9] = tested on: Proteus vulgaris; test: Evaluated for the minimum inhibitory concentration against Proteus vulgaris 1028 BC; procedure, shortened: as §2
[10] = tested on: Pseudomonas aeruginosa; test: Evaluated for the minimum inhibitory concentration against Pseudomonas aeruginosa 18S/H ( Class Id beta-lactamase overproducer); procedure, shortened: as §3
[11] = tested on: Proteus vulgaris; test: Minimum inhibitory concentration against Proteus vulgaris 1028 BC (Class Ic beta-lactamase overproducer); procedure, shortened: as §1
[12] = tested on: Escherichia coli; test: Evaluated for the minimum inhibitory concentration against Escherichia coli UB 1005; procedure, shortened: as §3

Structure (SMILES)	MIC [1]	MIC [2]	MIC [3]	MIC [4]	MIC [5]	MIC [6]	MIC [7]	MIC [8]	MIC [9]	MIC [10]	MIC [11]	MIC [12]
CN1CCN(c2c(F)cc3c(=O)c(C(=O)OCC4=C(C(=O)O)N5C(=O)[C@@H](NC(=O)/C(=N/OC(C)(C)C(=O)O)c6csc(N)n6)C5SC4)cn(CCF)c3c2F)CC1 (stereo partly specified)	0.5 µg/mL (≈ 0.597 µM)	4 µg/mL (≈ 4.78 µM)	> 128 µg/mL	0.5 µg/mL (≈ 0.597 µM)	8 µg/mL (≈ 9.56 µM)	0.5 µg/mL (≈ 0.597 µM)	–	–	–	–	–	–
CCn1cc(C(=O)O)c(=O)c2cc3c(cc21)OCO3 [OXOLINIC ACID]	> 128 µg/mL	2 µg/mL (≈ 7.66 µM)	–	> 128 µg/mL	64 µg/mL (≈ 245 µM)	–	0.25 µg/mL (≈ 0.957 µM)	0.5 µg/mL (≈ 1.91 µM)	0.063 µg/mL (≈ 0.241 µM)	4 µg/mL (≈ 15.3 µM)	–	–
CCn1cc(C(=O)OCC2=C(C(=O)O)N3C(=O)[C@@H](NC(=O)Cc4cccs4)C3SC2)c(=O)c2cc(F)c(N3CCN(C=O)CC3)cc21 (stereo partly specified)	0.063 µg/mL (≈ 0.0921 µM)	4 µg/mL (≈ 5.85 µM)	16 µg/mL (≈ 23.4 µM)	–	> 128 µg/mL	–	–	–	–	–	4 µg/mL (≈ 5.85 µM)	–
O=C(O)c1cn(-c2ccc(F)cc2)c2cc3c(cc2c1=O)OCO3	64 µg/mL (≈ 196 µM)	1 µg/mL (≈ 3.06 µM)	0.5 µg/mL (≈ 1.53 µM)	> 128 µg/mL	–	0.5 µg/mL (≈ 1.53 µM)	–	–	–	–	–	–
CCn1cc(C(=O)OCC2=C(C(=O)O)N3C(=O)[C@@H](NC(=O)/C(=N/OC)c4csc(N)n4)C3SC2)c(=O)c2cc(F)c(N3CCSCC3)cc21 (stereo partly specified)	0.016 µg/mL (≈ 0.0219 µM)	0.5 µg/mL (≈ 0.683 µM)	8 µg/mL (≈ 10.9 µM)	< 0.008 µg/mL	128 µg/mL (≈ 175 µM)	2 µg/mL (≈ 2.73 µM)	–	–	–	–	–	1 µg/mL (≈ 1.37 µM)
CCn1cc(C(=O)OCC2=C(C(=O)O)N3C(=O)[C@@H](NC(=O)COc4ccccc4)C3SC2)c(=O)c2cc(F)c(N3CCCC3)cc21 (stereo partly specified)	< 0.008 µg/mL	0.5 µg/mL (≈ 0.768 µM)	32 µg/mL (≈ 49.2 µM)	–	> 128 µg/mL	32 µg/mL (≈ 49.2 µM)	–	–	–	–	–	–
